Reference: ChEMBL document CHEMBL4665734, “Optimization of globomycin analogs as novel gram-negative antibiotics” (Bioorg Med Chem Lett, 2020)
In brackets after ≈: the same amount, converted by molar mass. Starred links: 1 amine or outer side, 2 acyl side, 3 side chain; linkers in the order of their positions; H or OH if unused. Non-standard residues stand in square brackets, D forms with d. Residues, ends and D or L forms follow the SMILES beside them. *: point of attachment. X10 = CCCCCC[C@@H](OC[C@@H](CC)N[*:1])[C@@H](C)C(=O)[*:2]; X1 = CCCCCC[C@@H](OC[C@@H](C)N[*:1])[C@@H](C)C(=O)[*:2]; X8 = CCCCCC[C@@H](O[C@@H](C)CN[*:1])[C@@H](C)C(=O)[*:2]; X7 = CCCCCC[C@@H](O[C@H](C)CN[*:1])[C@@H](C)C(=O)[*:2]; X4 = CCCCCCN(CCN[*:1])[C@@H](C)C(=O)[*:2]; Gly(cHept) = N[C@H](C(=O)O)C1CCCCCC1; Propyl(3-guanidino) = N=C(N)NCCC*; aThr = C[C@H](O)[C@H](N)C(=O)O; NMeL = CN[C@@H](CC(C)C)C(=O)O; Chg = N[C@H](C(=O)O)C1CCCCC1; NMeNva = CCC[C@H](NC)C(=O)O; Propyl(3-NMe2) = CN(C)CCC*; hSer = N[C@@H](CCO)C(=O)O; Dap = NC[C@H](N)C(=O)O; Propyl(3-NH2) = NCCC*; NH(CH2)3NH2 = NCCCN*; X12 = NCC(CN)*; X11 = NCCCC*

How the values were obtained:
Escherichia coli CFT073 = experiment: Inhibition of LspA in wild type Escherichia coli CFT073 assessed as inhibition of bacterial growth
How it was run: (§1)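 Read-out is the minimum inhibitory concentration, reported in µM.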

[1] = Stability of the compound in mouse plasma assessed as parent compound remaining after 24 hrs; format: ADME, cell-free; details: read-out: Stabilty
How it was run: (§2)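 Test compound incubated for 24 hour in human, rat or mouse plasma. Stability is reported as the percentage of parent compound remaining.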

[2] = Stability of the compound in human plasma assessed as parent compound remaining after 24 hrs; format: ADME, cell-free; details: read-out: Stabilty; how it was run: as §2
[3] = Growth inhibition of Staphylococcus aureus USA300
Escherichia coli = experiment: Inhibition of LspA in Escherichia coli CFT073imp4213 harboring outer membrane-permeable mutant assessed as inhibition of bacterial growth; how it was run: as §1
[4] = Lipophilicity, logD of the compound at pH 7.4; details: buffer, pH 7.4, logD

| Compound | MIC (Escherichia coli CFT073) [µM] | remaining at 24 h [1] [%] | remaining at 24 h [2] [%] | MIC [3] [µM] | MIC (Escherichia coli) [µM] | logD [4] |
| --- | --- | --- | --- | --- | --- | --- |
| CCCCCCN1CCNC(=O)[C@H]([C@H](C)O)NC(=O)[C@H](CN)NC(=O)[C@H](C2CCCCC2)NC(=O)[C@H](CC(C)C)N(C)C(=O)[C@@H]1C (cyclo([Chg][Dap][aThr][X4][NMeL])) | 25 (≈ 16.3 µg/mL) | 112 | 95 | > 100 | 0.5 (≈ 0.326 µg/mL) |  |
| CCCCCC[C@H]1C(=O)N(C)[C@@H](CC(C)C)C(=O)N[C@@H](C2CCCCC2)C(=O)N[C@@H](CN)C(=O)N[C@@H]([C@H](C)O)C(=O)NCCN1C | 12 (≈ 7.82 µg/mL) | 81 | 92 | 100 (≈ 65.2 µg/mL) | 0.39 (≈ 0.254 µg/mL) |  |
| CCCCCC[C@H]1OC[C@@H](C)NC(=O)[C@H](COCCCN)NC(=O)[C@H](CN)NC(=O)[C@H](C2CCCCC2)NC(=O)[C@H](CC(C)C)N(C)C(=O)[C@@H]1C (cyclo([Chg][Dap]S(Propyl(3-NH2))[X1][NMeL])) | 11 (≈ 7.96 µg/mL) |  |  | 100 (≈ 72.4 µg/mL) | 0.28 (≈ 0.203 µg/mL) | 1.5 |
| CCCCCC[C@H]1O[C@@H](C)CNC(=O)[C@H]([C@H](C)O)NC(=O)[C@H](CN)NC(=O)[C@H](C2CCCCC2)NC(=O)[C@H](CC(C)C)N(C)C(=O)[C@@H]1C (cyclo([Chg][Dap][aThr][X8][NMeL])) | 12 (≈ 8.17 µg/mL) | 101 | 91 | 100 (≈ 68.1 µg/mL) | 0.1 (≈ 0.0681 µg/mL) |  |
| CCCCCC[C@H]1OC[C@@H](C)NC(=O)[C@H](COCCCN(C)C)NC(=O)[C@H](CN)NC(=O)[C@H](C2CCCCC2)NC(=O)[C@H](CC(C)C)N(C)C(=O)[C@@H]1C (cyclo([Chg][Dap]S(Propyl(3-NMe2))[X1][NMeL])) | 25 (≈ 18.8 µg/mL) |  |  | 100 (≈ 75.2 µg/mL) | 0.39 (≈ 0.293 µg/mL) | 2.1 |
| CCCCCC[C@H]1OC[C@@H](C)NC(=O)[C@H](CNCCCN)NC(=O)[C@H](CN)NC(=O)[C@H](C2CCCCCC2)NC(=O)[C@H](CCC)N(C)C(=O)[C@@H]1C | 3.1 (≈ 2.24 µg/mL) |  |  | 50 (≈ 36.2 µg/mL) | 0.28 (≈ 0.202 µg/mL) | 1.1 |
| CCCCCC[C@H]1OC[C@@H](C)NC(=O)[C@H](COCCCCN)NC(=O)[C@H](CN)NC(=O)[C@H](C2CCCCCC2)NC(=O)[C@H](CCC)N(C)C(=O)[C@@H]1C (cyclo([Dap]S(X11)[X1][NMeNva][Gly(cHept)])) | 6.3 (≈ 4.65 µg/mL) |  |  | 71 (≈ 52.4 µg/mL) | 0.14 (≈ 0.103 µg/mL) | 1.8 |
| CCCCCC[C@H]1OC[C@@H](C)NC(=O)[C@H](COC(CN)CN)NC(=O)[C@H](CN)NC(=O)[C@H](C2CCCCCC2)NC(=O)[C@H](CCC)N(C)C(=O)[C@@H]1C (cyclo([Dap]S(X12)[X1][NMeNva][Gly(cHept)])) | 3.1 (≈ 2.29 µg/mL) |  |  | 50 (≈ 37 µg/mL) | 0.55 (≈ 0.406 µg/mL) | 1.1 |
| CCC[C@H]1C(=O)N[C@@H](C2CCCCCC2)C(=O)N[C@@H](CN)C(=O)N[C@@H]([C@H](C)O)C(=O)NCC(=O)O[C@H](C[C@@H]2CC[C@@H]3CC[C@H]2C3)[C@@H](C)C(=O)N1C | 0.4 (≈ 0.288 µg/mL) |  |  | 25 (≈ 18 µg/mL) | 0.009 (≈ 0.00647 µg/mL) | 3.1 |
| CCC[C@H]1C(=O)N[C@@H](C2CCCCCC2)C(=O)N[C@@H](CN)C(=O)N[C@@H]([C@H](C)O)C(=O)NCC(=O)O[C@H](CC2CC3(CCC3)C2)[C@@H](C)C(=O)N1C | 0.78 (≈ 0.55 µg/mL) |  |  | 50 (≈ 35.2 µg/mL) | 0.009 (≈ 0.00634 µg/mL) | 2.9 |
| CC(C)C[C@H]1C(=O)N[C@@H](C2CCCCC2)C(=O)N[C@@H](CN)C(=O)N[C@@H]([C@H](C)O)C(=O)NCC(=O)O[C@H](CCCCCCC(C)(C)O)[C@@H](C)C(=O)N1C | 15 (≈ 11.1 µg/mL) |  |  | > 100 | 0.55 (≈ 0.406 µg/mL) | 2.2 |
| CCCCCC[C@H]1OC[C@@H](CC)NC(=O)[C@H]([C@H](C)O)NC(=O)[C@H](CN)NC(=O)[C@H](C2CCCCC2)NC(=O)[C@H](CC(C)C)N(C)C(=O)[C@@H]1C (cyclo([Chg][Dap][aThr][X10][NMeL])) | 2.2 (≈ 1.53 µg/mL) | 87 | 101 | 50 (≈ 34.7 µg/mL) | 0.024 (≈ 0.0167 µg/mL) |  |
| CCCCCC[C@H]1OC[C@@H](C)NC(=O)[C@H](COCCCNC(=N)N)NC(=O)[C@H](CN)NC(=O)[C@H](C2CCCCC2)NC(=O)[C@H](CC(C)C)N(C)C(=O)[C@@H]1C (cyclo([Chg][Dap]S(Propyl(3-guanidino))[X1][NMeL])) | 4.4 (≈ 3.37 µg/mL) |  |  | 5 (≈ 3.83 µg/mL) | 0.2 (≈ 0.153 µg/mL) | 2 |
| COC(C)(C)CCCCCC[C@H]1OC(=O)CNC(=O)[C@H]([C@H](C)O)NC(=O)[C@H](CN)NC(=O)[C@H](C2CCCCC2)NC(=O)[C@H](CC(C)C)N(C)C(=O)[C@@H]1C | 2.2 (≈ 1.66 µg/mL) |  |  | > 100 | 0.048 (≈ 0.0361 µg/mL) | 2.8 |
| CCCCCC[C@H]1OCCCNC(=O)[C@H]([C@H](C)O)NC(=O)[C@H](CN)NC(=O)[C@H](C2CCCCC2)NC(=O)[C@H](CC(C)C)N(C)C(=O)[C@@H]1C | 12 (≈ 8.17 µg/mL) | 101 | 96 | 100 (≈ 68.1 µg/mL) | 0.39 (≈ 0.266 µg/mL) |  |
| CCCCCCN1CCCNC(=O)[C@H]([C@H](C)O)NC(=O)[C@H](CN)NC(=O)[C@H]([C@H](C)CC)NC(=O)[C@H](CC(C)C)N(C)C(=O)[C@@H]1C | > 100 | 100 | 101 | > 100 | 12.5 (≈ 8 µg/mL) |  |
| CCCCCC[C@H]1OC[C@@H](C)NC(=O)[C@H](CC(=O)NCCCN)NC(=O)[C@H](CN)NC(=O)[C@H](C2CCCCCC2)NC(=O)[C@H](CCC)N(C)C(=O)[C@@H]1C (cyclo(D(NH(CH2)3NH2)[X1][NMeNva][Gly(cHept)][Dap])) | 18 (≈ 13.5 µg/mL) |  |  | 100 (≈ 75.1 µg/mL) | 0.39 (≈ 0.293 µg/mL) | 1.3 |
| CCCCCC[C@H]1OC[C@@H](C)NC(=O)[C@H](CN(C)CCCN)NC(=O)[C@H](CN)NC(=O)[C@H](C2CCCCCC2)NC(=O)[C@H](CCC)N(C)C(=O)[C@@H]1C | 8.8 (≈ 6.49 µg/mL) |  |  | 100 (≈ 73.7 µg/mL) | 0.39 (≈ 0.287 µg/mL) | 1.8 |
| CCCCCC[C@H]1OC[C@H](C)NC(=O)[C@H]([C@H](C)O)NC(=O)[C@H](CN)NC(=O)[C@H](C2CCCCC2)NC(=O)[C@H](CC(C)C)N(C)C(=O)[C@@H]1C | 84 (≈ 57.2 µg/mL) | 93 | 88 | 71 (≈ 48.3 µg/mL) | 1 (≈ 0.681 µg/mL) |  |
| CCCCCC[C@H]1OC[C@@H](C)NC(=O)[C@H](COc2ccc(CN)cc2)NC(=O)[C@H](CN)NC(=O)[C@H](C2CCCCC2)NC(=O)[C@H](CCC)N(C)C(=O)[C@@H]1C | 6.3 (≈ 4.78 µg/mL) |  |  | 100 (≈ 75.8 µg/mL) | 0.39 (≈ 0.296 µg/mL) | 2.5 |
| CCCCCC[C@H]1OC[C@@H](C)NC(=O)[C@H]([C@H](C)O)NC(=O)[C@H](CN)NC(=O)[C@H](C2CCCCC2)NC(=O)[C@H](CC(C)C)N(C)C(=O)[C@@H]1C | 2.9 (≈ 1.97 µg/mL) | 94 | 93 | 71 (≈ 48.3 µg/mL) | 0.034 (≈ 0.0232 µg/mL) |  |
| CCCCCC[C@H]1O[C@H](C)CNC(=O)[C@H]([C@H](C)O)NC(=O)[C@H](CN)NC(=O)[C@H](C2CCCCC2)NC(=O)[C@H](CC(C)C)N(C)C(=O)[C@@H]1C (cyclo([Chg][Dap][aThr][X7][NMeL])) | 35 (≈ 23.8 µg/mL) | 92 | 100 | 100 (≈ 68.1 µg/mL) | 0.4 (≈ 0.272 µg/mL) |  |
| CC[C@@H](C)[C@@H]1NC(=O)[C@H](CC(C)C)N(C)C(=O)[C@H](C)[C@@H](CCCCC(C)(C)C)OC(=O)CNC(=O)[C@H]([C@H](C)O)NC(=O)[C@H](CN)NC1=O | 3.1 (≈ 2.12 µg/mL) |  |  | 100 (≈ 68.3 µg/mL) | 0.035 (≈ 0.0239 µg/mL) | 3 |
| CCCCCC[C@H]1OC[C@@H](C)NC(=O)[C@H](CCOCCCN)NC(=O)[C@H](CN)NC(=O)[C@H](C2CCCCCC2)NC(=O)[C@H](CCC)N(C)C(=O)[C@@H]1C (cyclo([Dap][hSer](Propyl(3-NH2))[X1][NMeNva][Gly(cHept)])) | 8.8 (≈ 6.49 µg/mL) |  |  | 100 (≈ 73.8 µg/mL) | 0.2 (≈ 0.148 µg/mL) | 1.7 |
